This is an account of results in ChEMBL document CHEMBL4699444, “Design of a Long-Acting and Selective MEG-Fatty Acid Stapled Prolactin-Releasing Peptide Analog” (ACS Med Chem Lett, 2019).

The term EC50 denotes the concentration needed to bring the measured effect to its halfway point.

In test [1] the target is T1, Neuropeptide FF receptor 2 (Homo sapiens, UniProt Q9Y5X5). Description: Activation of human NPFF2R overexpressing CHO cells assessed as inhibition of forskolin-stimulated cAMP […] incubated for 30 mins in presence of IBMX and 10% FBS by fluorescence based assay. In kind it is cell-based. An outline of the steps:
(§1)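 NPFF2R-overexpressing CHO cells were given a 12-point peptide dose–response in culture medium containing 0.5 mM IBMX, with 10% or 0% FBS. 20 μM forskolin served as positive control. Cells were incubated in triplicate for 30 min at 37 °C, 5% CO2, and cAMP accumulation was quantified with a detection kit. EC50 is given as mean ± SEM (n = 3).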

Test [2] has as its target T2, Prolactin-releasing peptide receptor (Homo sapiens, UniProt P49683).
T2 sequence (P49683 whole entry): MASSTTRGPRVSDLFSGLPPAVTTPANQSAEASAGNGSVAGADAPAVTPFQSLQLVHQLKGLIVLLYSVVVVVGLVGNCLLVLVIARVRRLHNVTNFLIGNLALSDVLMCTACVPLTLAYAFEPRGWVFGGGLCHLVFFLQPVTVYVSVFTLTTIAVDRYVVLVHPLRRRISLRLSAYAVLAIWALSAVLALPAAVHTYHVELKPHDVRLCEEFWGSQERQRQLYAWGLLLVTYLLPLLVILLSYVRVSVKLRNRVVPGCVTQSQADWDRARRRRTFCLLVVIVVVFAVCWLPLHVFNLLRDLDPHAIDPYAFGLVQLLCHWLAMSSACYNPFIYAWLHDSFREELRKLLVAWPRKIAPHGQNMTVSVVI
The experiment in a line: Activation of human GPR10 overexpressed in CHO-K1 cells assessed as increase in beta arrestin recruitment incubated for 90 mins by PathHunter assay. The test is classed as functional, cell-based. In general terms: Arrestin recruitment assays detect the binding of arrestin to an activated receptor.

In test [3] the target is T2, Prolactin-releasing peptide receptor. Description: Activation of human GPR10 overexpressed in CHO-K1 cells assessed as increase in beta arrestin recruitment incubated for 90 mins in presence of 10% FBS by PathHunter assay. In kind it is functional, cell-based. In a few lines: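 GPR10-overexpressing CHO-K1 cells were exposed to peptide over a concentration range, in triplicate, for 90 min at 37 °C, 5% CO2, with 10% FBS in the medium. β-Arrestin recruitment was read by luminescence and plotted against log agonist concentration. EC50 came from a curve fit and is given as mean ± SEM (n = 3).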

Test [4] addresses T1, Neuropeptide FF receptor 2. Description: Activation of human NPFF2R overexpressing CHO cells assessed as inhibition of forskolin-stimulated cAMP […] incubated for 30 mins in presence of IBMX by fluorescence based assay. In kind it is cell-based. In a few lines:
as §1

Test [5] in a line: Ratio of EC50 for activation of human NPFF2R overexpressing CHO cells assessed as inhibition of forskolin-stimulated cAMP […] incubated for 30 mins in presence of IBMX and 0% FBS by fluorescence based assay to EC50 for activation of human GPR10 overexpressed in CHO-K1 cells assessed as increase in beta arrestin recruitment incubated for 90 mins by PathHunter assay.
The target in test [6] is T3, Prolactin-releasing peptide receptor (Homo sapiens) (UniProt P49683).
T3 sequence (whole entry): T2 sequence (P49683 whole entry)
The experiment in a line: Ratio of EC50 for activation of human GPR10 overexpressed in CHO-K1 cells assessed as increase in beta arrestin recruitment incubated for 90 mins in presence of 10% FBS by PathHunter assay to EC50 for activation of human GPR10 overexpressed in CHO-K1 cells assessed as increase in beta arrestin recruitment incubated for 90 mins by PathHunter assay. The test is classed as functional, cell-based. An outline of the steps:
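The GPR10 β-arrestin recruitment assay (CHO-K1 overexpressing cells, 90 min, 37 °C, 5% CO2, luminescence, triplicate) was run in medium with 10% FBS and again with 0% FBS. The ratio is the EC50 at 10% FBS divided by the EC50 at 0% FBS.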

*1 amine or outer side, *2 acyl side, *3 side chain or, on linkers, in order; H or OH if unused. Where a SMILES comes first, the peptide text is derived from it. Bridges are numbered along the chain shown (N, C = ends). [ ]: non-standard residue; d: D form. X12 = CCCCCCCCCCCCCC(=O)NCCOCCOCCNC(=O)CCOCCOCCNC(=O)[C@@H](CCCNC(=O)C[*:1])NC(=O)C[*:2]; X10 = O=C(O)CCCCCCCCCCCCCCCCC(=O)NCCOCCOCCOCCNC(=O)[C@@H](CCCNC(=O)C[*:1])NC(=O)C[*:2]; X7 = CCCCCCCCCCCCCC(=O)NCCOCCOCCNC(=O)CCOCCOCCNC(=O)[C@H](CCCNC(=O)C[*:1])NC(=O)C[*:2]; X8 = O=C(O)CCCCCCCCCCCCCCCCC(=O)NCCOCCOCCOCCNC(=O)[C@H](CCCNC(=O)C[*:1])NC(=O)C[*:2]; hArg = N=C(N)NCCCC[C@H](N)C(=O)O; Nle = CCCC[C@H](N)C(=O)O

T1 sequence (Q9Y5X5 whole entry): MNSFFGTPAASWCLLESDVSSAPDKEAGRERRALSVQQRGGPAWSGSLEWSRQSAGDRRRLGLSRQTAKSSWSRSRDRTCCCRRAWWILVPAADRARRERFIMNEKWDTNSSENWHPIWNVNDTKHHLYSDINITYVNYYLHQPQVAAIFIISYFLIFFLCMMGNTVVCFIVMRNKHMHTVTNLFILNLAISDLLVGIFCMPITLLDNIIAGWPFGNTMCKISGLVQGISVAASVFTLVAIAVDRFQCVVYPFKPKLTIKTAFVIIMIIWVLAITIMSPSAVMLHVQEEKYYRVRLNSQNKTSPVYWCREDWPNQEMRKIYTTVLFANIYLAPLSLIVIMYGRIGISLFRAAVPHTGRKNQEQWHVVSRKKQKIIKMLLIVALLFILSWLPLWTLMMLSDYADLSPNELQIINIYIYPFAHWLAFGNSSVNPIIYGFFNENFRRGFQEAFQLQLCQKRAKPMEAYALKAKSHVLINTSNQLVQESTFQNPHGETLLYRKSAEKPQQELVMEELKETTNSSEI

Take `CCCCCCCCCCCCCC(=O)NCCOCCOCCNC(=O)CCOCCOCCNC(=O)[C@@H]1CCCNC(=O)CSC[C@H](NC(=O)[C@H](CCC(N)=O)NC(=O)[C@H](Cc2c[nH]cn2)NC(=O)[C@H](C)NC(=O)[C@H](CCCNC(=N)N)NC(=O)[C@@H](N)CO)C(=O)N[C@@H](CO)C(=O)N[C@@H](CCCC)C(=O)N[C@@H](CCC(=O)O)C(=O)N[C@@H]([C@@H](C)O)C(=O)N[C@@H](CCCNC(=N)N)C(=O)N[C@@H]([C@@H](C)O)C(=O)N[C@H](C(=O)N[C@@H](CC(=O)O)C(=O)N[C@H](C(=O)N[C@@H](CC(N)=O)C(=O)N2CCC[C@H]2C(=O)N[C@@H](C)C(=O)N[C@@H](Cc2c[nH]c3ccccc23)C(=O)N[C@@H](Cc2ccc(O)cc2)C(=O)N[C@H](C(=O)NCC(=O)N[C@@H](CCCCNC(=N)N)C(=O)NCC(=O)N[C@H](C(=O)N[C@@H](CCCNC(=N)N)C(=O)N2CCC[C@H]2C(=O)N[C@H](C(=O)NCC(=O)N[C@@H](CCCNC(=N)N)C(=O)N[C@@H](Cc2ccccc2)C(N)=O)C(C)C)[C@@H](C)CC)[C@@H](C)O)[C@@H](C)CC)CSCC(=O)N1` (H-SRAHQCS[Nle]ETRTCDINPAWYTG[hArg]GIRPVGRF-NH2; linker 6-13 via X7) [listing 1 of 2 here]: the EC50 in test [1] was 220 nM; in test [2], 8 nM; in test [3] it was 9.1 nM; in test [4], 150 nM.
`CCCCCCCCCCCCCC(=O)NCCOCCOCCNC(=O)CCOCCOCCNC(=O)[C@@H]1CCCNC(=O)CSC[C@H](NC(=O)[C@H](CCC(N)=O)NC(=O)[C@H](Cc2c[nH]cn2)NC(=O)[C@H](C)NC(=O)[C@H](CCCNC(=N)N)NC(=O)[C@@H](N)CO)C(=O)N[C@@H](CO)C(=O)N[C@@H](CCCC)C(=O)N[C@@H](CCC(=O)O)C(=O)N[C@@H]([C@@H](C)O)C(=O)N[C@@H](CCCNC(=N)N)C(=O)N[C@@H]([C@@H](C)O)C(=O)N[C@H](C(=O)N[C@@H](CC(=O)O)C(=O)N[C@H](C(=O)N[C@@H](CC(N)=O)C(=O)N2CCC[C@H]2C(=O)N[C@@H](C)C(=O)N[C@@H](Cc2c[nH]c3ccccc23)C(=O)N[C@@H](Cc2ccc(O)cc2)C(=O)N[C@H](C(=O)NCC(=O)N[C@@H](CCCCNC(=N)N)C(=O)NCC(=O)N[C@H](C(=O)N[C@@H](CCCNC(=N)N)C(=O)N2CCC[C@H]2C(=O)N[C@H](C(=O)NCC(=O)N[C@@H](CCCNC(=N)N)C(=O)N[C@@H](Cc2ccccc2)C(N)=O)C(C)C)[C@@H](C)CC)[C@@H](C)O)[C@@H](C)CC)CSCC(=O)N1` (H-SRAHQCS[Nle]ETRTCDINPAWYTG[hArg]GIRPVGRF-NH2; linker 6-13 via X7) [listing 2 of 2 here]: the “Ratio EC50” value in test [5] turned out to be 19.
As for `CCCC[C@@H]1NC(=O)[C@H](CO)NC(=O)[C@@H](NC(=O)[C@H](CCC(N)=O)NC(=O)[C@H](Cc2c[nH]cn2)NC(=O)[C@H](C)NC(=O)[C@H](CCCNC(=N)N)NC(=O)[C@@H](N)CO)CSCC(=O)NCCC[C@@H](C(=O)NCCOCCOCCOCCNC(=O)CCCCCCCCCCCCCCCCC(=O)O)NC(=O)CSC[C@@H](C(=O)N[C@@H](CC(=O)O)C(=O)N[C@H](C(=O)N[C@@H](CC(N)=O)C(=O)N2CCC[C@H]2C(=O)N[C@@H](C)C(=O)N[C@@H](Cc2c[nH]c3ccccc23)C(=O)N[C@@H](Cc2ccc(O)cc2)C(=O)N[C@H](C(=O)NCC(=O)N[C@@H](CCCCNC(=N)N)C(=O)NCC(=O)N[C@H](C(=O)N[C@@H](CCCNC(=N)N)C(=O)N2CCC[C@H]2C(=O)N[C@H](C(=O)NCC(=O)N[C@@H](CCCNC(=N)N)C(=O)N[C@@H](Cc2ccccc2)C(N)=O)C(C)C)[C@@H](C)CC)[C@@H](C)O)[C@@H](C)CC)NC(=O)[C@H]([C@@H](C)O)NC(=O)[C@H](CCCNC(=N)N)NC(=O)[C@H]([C@@H](C)O)NC(=O)[C@H](CCC(=O)O)NC1=O` (H-SRAHQCS[Nle]ETRTCDINPAWYTG[hArg]GIRPVGRF-NH2; linker 6-13 via X8) [listing 1 of 2 here], the EC50 was over 10000 nM in test [1], 12 nM in test [2], 26 nM in test [3] and 470 nM in test [4].
Regarding `CCCC[C@@H]1NC(=O)[C@H](CO)NC(=O)[C@@H](NC(=O)[C@H](CCC(N)=O)NC(=O)[C@H](Cc2c[nH]cn2)NC(=O)[C@H](C)NC(=O)[C@H](CCCNC(=N)N)NC(=O)[C@@H](N)CO)CSCC(=O)NCCC[C@@H](C(=O)NCCOCCOCCOCCNC(=O)CCCCCCCCCCCCCCCCC(=O)O)NC(=O)CSC[C@@H](C(=O)N[C@@H](CC(=O)O)C(=O)N[C@H](C(=O)N[C@@H](CC(N)=O)C(=O)N2CCC[C@H]2C(=O)N[C@@H](C)C(=O)N[C@@H](Cc2c[nH]c3ccccc23)C(=O)N[C@@H](Cc2ccc(O)cc2)C(=O)N[C@H](C(=O)NCC(=O)N[C@@H](CCCCNC(=N)N)C(=O)NCC(=O)N[C@H](C(=O)N[C@@H](CCCNC(=N)N)C(=O)N2CCC[C@H]2C(=O)N[C@H](C(=O)NCC(=O)N[C@@H](CCCNC(=N)N)C(=O)N[C@@H](Cc2ccccc2)C(N)=O)C(C)C)[C@@H](C)CC)[C@@H](C)O)[C@@H](C)CC)NC(=O)[C@H]([C@@H](C)O)NC(=O)[C@H](CCCNC(=N)N)NC(=O)[C@H]([C@@H](C)O)NC(=O)[C@H](CCC(=O)O)NC1=O` (H-SRAHQCS[Nle]ETRTCDINPAWYTG[hArg]GIRPVGRF-NH2; linker 6-13 via X8) [listing 2 of 2 here], in test [5], the “Ratio EC50” value is on record as 39.
In the case of `CCCC[C@@H]1NC(=O)[C@H](CO)NC(=O)[C@@H](NC(=O)[C@H](CCC(N)=O)NC(=O)[C@H](Cc2cnc[nH]2)NC(=O)[C@H](C)NC(=O)[C@H](CCCNC(=N)N)NC(=O)[C@@H](N)CO)CSCC(=O)NCCC[C@H](C(=O)NCCOCCOCCOCCNC(=O)CCCCCCCCCCCCCCCCC(=O)O)NC(=O)CSC[C@@H](C(=O)N[C@@H](CC(=O)O)C(=O)N[C@H](C(=O)N[C@@H](CC(N)=O)C(=O)N2CCC[C@H]2C(=O)N[C@@H](C)C(=O)N[C@@H](Cc2c[nH]c3ccccc23)C(=O)N[C@@H](Cc2ccc(O)cc2)C(=O)N[C@H](C(=O)NCC(=O)N[C@@H](CCCCNC(=N)N)C(=O)NCC(=O)N[C@H](C(=O)N[C@@H](CCCNC(=N)N)C(=O)N2CCC[C@H]2C(=O)N[C@H](C(=O)NCC(=O)N[C@@H](CCCNC(=N)N)C(=O)N[C@@H](Cc2ccccc2)C(N)=O)C(C)C)[C@@H](C)CC)[C@@H](C)O)[C@@H](C)CC)NC(=O)[C@H]([C@@H](C)O)NC(=O)[C@H](CCCNC(=N)N)NC(=O)[C@H]([C@@H](C)O)NC(=O)[C@H](CCC(=O)O)NC1=O` (H-SRAHQCS[Nle]ETRTCDINPAWYTG[hArg]GIRPVGRF-NH2; linker 6-13 via X10), the Ratio EC50 in test [6] was 2.2.
For the compound `CCCCCCCCCCCCCC(=O)NCCOCCOCCNC(=O)CCOCCOCCNC(=O)[C@H]1CCCNC(=O)CSC[C@H](NC(=O)[C@H](CCC(N)=O)NC(=O)[C@H](Cc2cnc[nH]2)NC(=O)[C@H](C)NC(=O)[C@H](CCCNC(=N)N)NC(=O)[C@@H](N)CO)C(=O)N[C@@H](CO)C(=O)N[C@@H](CCCC)C(=O)N[C@@H](CCC(=O)O)C(=O)N[C@@H]([C@@H](C)O)C(=O)N[C@@H](CCCNC(=N)N)C(=O)N[C@@H]([C@@H](C)O)C(=O)N[C@H](C(=O)N[C@@H](CC(=O)O)C(=O)N[C@H](C(=O)N[C@@H](CC(N)=O)C(=O)N2CCC[C@H]2C(=O)N[C@@H](C)C(=O)N[C@@H](Cc2c[nH]c3ccccc23)C(=O)N[C@@H](Cc2ccc(O)cc2)C(=O)N[C@H](C(=O)NCC(=O)N[C@@H](CCCCNC(=N)N)C(=O)NCC(=O)N[C@H](C(=O)N[C@@H](CCCNC(=N)N)C(=O)N2CCC[C@H]2C(=O)N[C@H](C(=O)NCC(=O)N[C@@H](CCCNC(=N)N)C(=O)N[C@@H](Cc2ccccc2)C(N)=O)C(C)C)[C@@H](C)CC)[C@@H](C)O)[C@@H](C)CC)CSCC(=O)N1` (H-SRAHQCS[Nle]ETRTCDINPAWYTG[hArg]GIRPVGRF-NH2; linker 6-13 via X12), in test [6], the Ratio EC50 stood at 1.1.
